In the library only some 2.3% were active in any assay of this set; here they are far more common.
Myeloid diff 2: myeloid differentiation induction; 360,000 compounds, 1% hits; calls only at 10 µM; ER-HoxA9 myeloid progenitors, lysozyme-GFP differentiation, flow cytometry;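 active means normalized GFP-positive differentiation at or above the plate's own cutoff, the solvent-only control mean plus 3 SD; inconclusive means no clear call, values can overlap the other calls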;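 further: cells exposed to compound for four days before flow analysis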
HNF4A DNA FP: change in binding of human HNF4 alpha to DNA. HNF4a-FITC DNA binding, fluorescence polarization, 1 h. P41235. activity change, % at 10 µM. 360,000 compounds, 0.3% hits; in the data active means activity change above about 30%, passing the limit was not always enough
TPT1 inhibitor: blocks Candida albicans tRNA 2'-phosphotransferase. inhibition, % at 5 µM. AID 1962. recombinant caTPT1, FP RNA substrate dephosphorylation. 300,000 compounds, 0.81% hits;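 active means inhibition above the mean of all tested compounds plus 3 SD, set per screening campaign, cut at about 24% in these data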;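 further: plate controls were DMSO alone for no effect and ferristatin control at 100 nM for full effect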
Rpn11 inh: blocks the human proteasome subunit Rpn11; O00487; human 26S proteasome, Ub4-pepOG fluorescence polarization; 20S core pre-blocked with epoxomicin; inhibition, % at 20 µM; 360,000 compounds, 0.59% hits; AID 588493;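 active means inhibition at 20 µM, scaled to each plate's controls, above about 33%, limit read from the data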
CSN deneddyl inh: inhibitors of human CSN-mediated cullin deneddylation; Q92905; Purified CSN, SCF-Nedd8-OG deneddylation, fluorescence polarization; inhibition, % at 12.5 µM; 360,000 compounds, 0.38% hits; AID 651999;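 active means pattern-corrected inhibition above about 35%, with an unprinted fluorescence ratio check between 0.5 and 1.5, limit read from the data, passing the limit was not always enough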;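 further: 0% = enzyme with substrate and 100% = substrate without enzyme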
Target sequence (Q92905 whole entry, looked up, one chain of several): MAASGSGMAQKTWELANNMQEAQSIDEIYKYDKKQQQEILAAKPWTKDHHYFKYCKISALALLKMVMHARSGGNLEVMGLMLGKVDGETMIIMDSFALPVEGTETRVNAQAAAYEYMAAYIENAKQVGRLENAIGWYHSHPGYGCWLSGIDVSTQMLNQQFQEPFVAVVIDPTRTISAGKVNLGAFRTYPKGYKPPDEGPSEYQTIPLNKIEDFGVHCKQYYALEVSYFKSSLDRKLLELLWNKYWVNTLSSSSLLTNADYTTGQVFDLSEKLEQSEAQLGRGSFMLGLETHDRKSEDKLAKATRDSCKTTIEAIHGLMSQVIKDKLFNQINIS
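Test system: purified human Csn5 enzyme expressed in HEK293T cells. Amount: 0.24 nM enzyme. Reagent: SCFSkp2-Nedd8OG substrate at 10 nM final. Schedule: 90 min incubation of compound, enzyme and substrate at room temperature. Detection: fluorescence polarization. Read-out: % inhibition of substrate cleavage by Csn5.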
Myeloid diff CP1: myeloid differentiation induction; shares compounds with Myeloid diff 2; ER-HoxA9 myeloid progenitors, GFP/Mac1 double-positive flow; calls only; 2,300 compounds, 2% hits; AID 651706;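 active means share of green or green-and-red cells above 9 and 9% in run 1 or 4 and 3% in run 2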
GFP autofluor: compound fluorescence in myeloid differentiation counter-screen; AID 651707; 2,300 compounds, 7.4% hits; fluorescence response, % (no concentration beside the values); shares compounds with Myeloid diff 2; ER-HoxA9 myeloid progenitors, no estrogen, GFP autofluorescence flow cytometry; vehicle wells 0%, positive control 100%;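 active means over 5% cells positive for green fluorescent reporter, or over 2% positive for both it and APC stain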;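 further: range taken on the double positive population between DMSO and positive control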
CSN deneddyl val: Csn5 (human) deneddylation inhibition, single-concentration validation. shares compounds with CSN deneddyl inh. 540 compounds, 62% hits. Csn5 deneddylation of SCF-Nedd8OG, fluorescence polarization, 90 min. inhibition, % at 16.6 µM; in the data active means inhibition above about 50%;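 further: 0% = DMSO with enzyme and 100% = no enzyme wells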
MMP-2 counter: blocks human MMP-2 in a CSN deneddylation counter-screen | recombinant MMP-2, FRET substrate fluorescence, 60 min | shares compounds with CSN deneddyl inh | inhibition, % at 16.6 µM | AID 720655 | 540 compounds, 33% hits;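 active means corrected plate-normalized z-score of 5 or more, or -5 or less, or inhibition of 15% or more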;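 further: plate controls were DMSO wells with enzyme for no effect and buffer wells lacking MMP-2 for full effect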
Thrombin cntr: counter-screen for CSN deneddylation inhibitors: bovine thrombin inhibition. 540 compounds, 49% hits. inhibition, % at 16.6 µM. bovine thrombin cleavage of Ub4-pepOG, fluorescence polarization. shares compounds with CSN deneddyl inh;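 active means inhibition at or above a set limit, with a fluorescence interference ratio between 0.5 and a set maximum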
HNF4A confirm: change in binding of human HNF4 alpha to DNA, retest; AID 1224897; shares compounds with HNF4A DNA FP; 210 compounds, 99% hits; activity change, % at 12.5 µM; HNF4A-FITC DNA binding, fluorescence polarization, 1 h; call rule not given here
* marks the source's active call; other numbers are inactive results; i = inactive; ? = inconclusive; . = no result given; + = active, no number.

SMILES	Myeloid diff 2	HNF4A DNA FP	TPT1 inhibitor	Rpn11 inh	CSN deneddyl inh	MMP-2 counter	Thrombin cntr	others
C[C@]12CC[C@@H](O)CC1=CCC1C2CC[C@@]2(C)C1C[C@@H](F)[C@H]2O (some centres not stated)	i	6	.	2	7	.	.
CCCCCCn1c(O)c(C=Nc2ccccc2N2CCOCC2)c(=O)[nH]c1=S	i	74*	1	-4	3	.	.	Myeloid diff CP1=i;GFP autofluor=0
C=C1C(=O)O[C@@H]2C[C@@H](C)[C@@H]3C=CC(=O)[C@@]3(C)[C@@H](OC(=O)CC(=O)O[C@H]3[C@@H]4C(=C)C(=O)O[C@@H]4C[C@@H](C)[C@@H]4C=CC(=O)[C@]43C)[C@H]12	?	-25	5	95*	57*	1	21*
O=C1C(=O)c2ccccc2-c2ccccc21	?	3	0	9	59*	-2	-39	CSN deneddyl val=0
Cc1cc(N2CCOCC2)ccc1/C=C1\C(=O)NC(=O)N(c2ccccc2)C1=O	i	5	5	4	5	.	.
O=C(/C=C/c1ccc2c(c1)OCO2)c1c(O)n(CCC2=CCCCC2)c(=O)[nH]c1=O	i	0	11	33	10	.	.	Myeloid diff CP1=i;GFP autofluor=0
CCCCn1c(O)c(/C=C/C=Nc2ccccc2)c(=O)[nH]c1=O	i	55*	141*	.	47*	-11	37*	CSN deneddyl val=50
C[C@H]1CC[C@@H]2[C@@H](C)[C@H]3[C@H](C[C@H]4[C@@H]5CC=C6C[C@@H](O[C@@H]7O[C@H](CO)[C@H](O)[C@H](O[C@@H]8O[C@H](CO)[C@@H](O)[C@H](O)[C@H]8O)[C@H]7O[C@@H]7O[C@@H](C)[C@H](O)[C@@H](O)[C@H]7O)CC[C@]6(C)[C@H]5CC[C@]34C)N2C1	i	44*	28*	.	16	.	.	HNF4A confirm=40*
COc1ccc(Oc2cc(NC(=O)c3nn(C)cc3[N+](=O)[O-])cc([N+](=O)[O-])c2)cc1	i	6	1	-6	-1	.	.	Myeloid diff CP1=i;GFP autofluor=0
CSCCC(c1nnnn1-c1c(C)cccc1C)N1CCC2(CC1)C(=O)NCN2c1ccccc1 (configuration not stated)	i	-7	.	3	2	.	.
CCOC(=O)C1=C(N)Oc2c(c(=O)oc3ccccc23)C12C(=O)N(C)c1ccccc12 (configuration not stated)	i	-4	2	29	1	.	.
Cc1cccc(C)c1-n1nnnc1C(CCc1ccccc1)N1CCC2(CC1)C(=O)NCN2c1ccccc1 (configuration not stated)	i	1	.	2	5	.	.
O=C(Nc1ccc(Cl)cc1)N1CC1	i	2	.	3	3	.	.
O=c1[nH]c(=O)n(Cc2ccco2)c(O)c1/C=N/N1CCCCCC1	i	0	0	1	6	.	.
COc1ccc(NC(=O)c2cn(CCC#N)nc2-c2cccc([N+](=O)[O-])c2)cc1	i	1	-3	-1	0	.	.
Cc1nc2cc(OC(=O)N(C)Cc3cccc(-c4ccncc4)c3)ccc2s1	i	3	.	.	2	.	.
CCOC(=O)c1c(NS(=O)(=O)c2ccccc2)n(CCCOC)c2nc3ccccc3nc12	i	1	-2	4	49*	-3	-1	CSN deneddyl val=95*
CN1C(=O)/C(=C/C=C/c2ccco2)C(=O)NC1=S	i	4	23	149*	65*	20*	50*	CSN deneddyl val=29
COc1ccc(C(c2nnnn2-c2ccc3c(c2)OCCO3)N2CCC3(CC2)C(=O)NCN3c2ccccc2)cc1 (configuration not stated)	i	1	.	14	2	.	.
Cn1c(=O)n(CC(=O)N2CCC3(CC2)OCCO3)c(=O)c2ccccc21	+	1	-3	-1	0	.	.	Myeloid diff CP1=i;GFP autofluor=0
CCN1CCN(C(=O)COc2ccc(S(=O)(=O)NC(C)C)cc2)CC1	i	-2	1	-8	-6	.	.
O=C(OCc1ccccc1)N1CCC2CC1c1cc(N3Cc4ccccc4-n4nncc4C3)ccc12 (configuration not stated)	i	-1	.	7	4	.	.
CCn1nc(-c2ccccc2)nc2c(=O)n(C)c(=O)nc1-2	?	2	-105	9	2	.	.
Cn1cc(/C=C2\C(=O)NC(=O)N(c3ccccc3)C2=O)c2ccccc21	i	154	0	-8	-3	.	.
C=C1C[C@]2(O)[C@@]3(C)CCC(=O)C(C)(C)C3=C(O)C(=O)[C@@]2(C)[C@@H]2C(=O)O[C@@](C)(C(=O)OC)C(=O)[C@@]12C	+	2	4	-10	4	.	.	Myeloid diff CP1=i;GFP autofluor=0
CCN(CC)S(=O)(=O)c1ccc(C)c(NCC(=O)Nc2ccc(C#N)c(Cl)c2)c1	+	-1	-6	-4	-1	.	.	Myeloid diff CP1=i;GFP autofluor=0

From PubChem BioAssay
